From ChEMBL document CHEMBL1629497, “Synthesis and biological evaluation of new N-alkyl 1-aryl-5-(1H-pyrrol-1-yl)-1H-pyrazole-3-carboxamides as cannabinoid receptor ligands” (Eur J Med Chem, 2010)
The source made the active and inactive calls. The calls are words filed in the database; no cut-off is given here.

Legend:
Cannabinoid receptor 1 = Cannabinoid receptor 1 (Homo sapiens, UniProt P21554); experiment: biochemical; type: cell-based, HEK293
Cannabinoid receptor 2 = Cannabinoid receptor 2 (Homo sapiens, UniProt P34972); experiment: Displacement of [3H]CP-55,940 from recombinant human CB2 receptor transfected in HEK cells; type: cell-based, HEK293
Chain of Cannabinoid receptor 2 (P34972 whole entry): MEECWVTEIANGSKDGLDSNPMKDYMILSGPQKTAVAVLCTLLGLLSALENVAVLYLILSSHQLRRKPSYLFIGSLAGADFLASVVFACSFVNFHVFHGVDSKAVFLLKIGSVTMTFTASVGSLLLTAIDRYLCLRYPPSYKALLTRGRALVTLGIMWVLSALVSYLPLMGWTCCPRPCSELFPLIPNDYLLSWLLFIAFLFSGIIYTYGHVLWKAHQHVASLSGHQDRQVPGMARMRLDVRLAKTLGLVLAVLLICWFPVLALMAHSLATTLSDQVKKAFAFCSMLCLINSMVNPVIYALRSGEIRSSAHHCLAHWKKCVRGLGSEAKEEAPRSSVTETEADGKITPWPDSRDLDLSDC
Summary of the method: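 Competition binding used membranes from HEK cells transfected with hCB1 or hCB2. Data are means of at least three experiments in duplicate. The selectivity index is Ki(CB2)/Ki(CB1).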

Rattus norvegicus [1] = experiment: Antiobesity activity in diet-induced obese Wistar rat assessed as reduction in food intake at 3 mg/kg, ip measured after 1 to 6 hrs relative to vehicle-treated control; type: functional; parameters: scale not given: the % may be the effect or the level left; conditions: route intraperitoneal
Summary of the method: (§1)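 Adult male Wistar rats (~500 g) were individually housed on an inverted 12:12 h cycle with free access to chow and water. Groups of 7–8, matched for body weight and 3-day food intake, received vehicle or compound i.p. (saline with a few drops of Tween 80, 3 mL/kg) 30 min before lights off. Food and water were weighed at 1–6 h and 24 h. Analysis was by ANOVA and Mann-Whitney.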

Rattus norvegicus [2] = experiment: Antiobesity activity in diet-induced obese Wistar rat assessed as water intake at 10 mg/kg, ip measured upto 6 hrs relative to vehicle-treated control; type: functional, organism-based; parameters: dose 10 mg/kg
Summary of the method: as §1

Rattus norvegicus [3] = experiment: Antiobesity activity in diet-induced obese Wistar rat assessed as water intake at 10 mg/kg, ip measured after 24 hrs relative to vehicle-treated control; type: functional, organism-based; parameters: dose 10 mg/kg
Summary of the method: as §1

Rattus norvegicus [4] = experiment: Antiobesity activity in diet-induced obese Wistar rat assessed as water intake at 3 mg/kg, ip measured after 24 hrs relative to vehicle-treated control; type: functional, organism-based; parameters: dose 3 mg/kg
Summary of the method: as §1

Rattus norvegicus [5] = experiment: Antiobesity activity in diet-induced obese Wistar rat assessed as reduction in food intake at 10 mg/kg, ip measured after 1 to 6 hrs relative to vehicle-treated control; type: functional; parameters: scale not given: the % may be the effect or the level left; conditions: route intraperitoneal
Summary of the method: as §1

Rattus norvegicus [6] = experiment: Antiobesity activity in diet-induced obese Wistar rat assessed as reduction in food intake at 3 mg/kg, ip measured after 24 hrs relative to vehicle-treated control; type: functional, organism-based; parameters: dose 3 mg/kg
Summary of the method: as §1

Rattus norvegicus [7] = experiment: Antiobesity activity in diet-induced obese Wistar rat assessed as reduction in food intake at 10 mg/kg, ip measured after 24 hrs relative to vehicle-treated control; type: functional, organism-based; parameters: dose 10 mg/kg
Summary of the method: as §1

Rattus norvegicus [8] = experiment: Antiobesity activity in diet-induced obese Wistar rat assessed as water intake at 1 mg/kg, ip measured after 24 hrs relative to vehicle-treated control; type: functional, organism-based; parameters: dose 1 mg/kg
Summary of the method: as §1

Rattus norvegicus [9] = experiment: Antiobesity activity in diet-induced obese Wistar rat assessed as water intake at 0.1 mg/kg, ip measured after 24 hrs relative to vehicle-treated control; type: functional, organism-based; parameters: dose 0.1 mg/kg
Summary of the method: as §1

Rattus norvegicus [10] = experiment: Antiobesity activity in diet-induced obese Wistar rat assessed as water intake at 3 mg/kg, ip measured upto 6 hrs relative to vehicle-treated control; type: functional, organism-based; parameters: dose 3 mg/kg
Summary of the method: as §1

[11] = Tmax in Wistar rat brain at 10 mg/kg, ip; type: ADME, organism-based; parameters: dose 10 mg/kg, route intraperitoneal
Summary of the method: (§2)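 Rats (n = 18) were dosed at 10 mg/kg i.p. in 2% Tween 80/98% saline (1 mL/kg). Plasma and brain were sampled at 30, 60, 120, 240 and 480 min and 24 h, then stored at −80 °C. Samples were extracted with internal standard and quantified by LC-MS/MS against calibration curves. Non-compartmental analysis was used, and brain penetration was taken as the AUC ratio. Values are means of three rats.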

[12] = Cmax in Wistar rat brain at 10 mg/kg, ip; type: ADME, organism-based; parameters: dose 10 mg/kg, route intraperitoneal
Summary of the method: as §2

[13] = Half life in Wistar rat brain at 10 mg/kg, ip; type: ADME, organism-based; parameters: dose 10 mg/kg, route intraperitoneal
Summary of the method: as §2

[14] = Mean residence time in Wistar rat brain at 10 mg/kg, ip; type: ADME, organism-based; parameters: dose 10 mg/kg, route intraperitoneal
Summary of the method: as §2

[15] = Tmax in Wistar rat plasma at 10 mg/kg, ip; type: ADME, organism-based; parameters: dose 10 mg/kg, route intraperitoneal
Summary of the method: as §2

Rattus norvegicus [16] = experiment: Antiobesity activity in diet-induced obese Wistar rat assessed as water intake at 1 mg/kg, ip measured after upto 6 hrs relative to vehicle-treated control; type: functional, organism-based; parameters: dose 1 mg/kg
Summary of the method: as §1

[17] = Half life in Wistar rat plasma at 10 mg/kg, ip; type: ADME, organism-based; parameters: dose 10 mg/kg, route intraperitoneal
Summary of the method: as §2

Brain = experiment: Drug level in Wistar rat brain at 10 mg/kg, ip; type: ADME, organism-based; parameters: dose 10 mg/kg, route intraperitoneal; conditions: in vivo
Summary of the method: as §2

[18] = AUC (last) in Wistar rat plasma at 10 mg/kg, ip; type: ADME, organism-based; parameters: dose 10 mg/kg, route intraperitoneal, time 0 - last
Summary of the method: as §2

Rattus norvegicus [19] = experiment: Antiobesity activity in diet-induced obese Wistar rat assessed as water intake at 0.1 mg/kg, ip measured upto 6 hrs relative to vehicle-treated control; type: functional, organism-based; parameters: dose 0.1 mg/kg
Summary of the method: as §1

Rattus norvegicus [20] = experiment: Antiobesity activity in diet-induced obese Wistar rat assessed as reduction in food intake at 1 mg/kg, ip measured after 24 hrs relative to vehicle-treated control; type: functional, organism-based; parameters: dose 1 mg/kg
Summary of the method: as §1

Rattus norvegicus [21] = experiment: Antiobesity activity in diet-induced obese Wistar rat assessed as reduction in food intake at 1 mg/kg, ip measured after 1 to 6 hrs relative to vehicle-treated control; type: functional; parameters: scale not given: the % may be the effect or the level left; conditions: route intraperitoneal
Summary of the method: as §1

Rattus norvegicus [22] = experiment: Antiobesity activity in diet-induced obese Wistar rat assessed as reduction in food intake at 0.1 mg/kg, ip measured after 1 to 6 hrs relative to vehicle-treated control; type: functional, organism-based; parameters: dose 0.1 mg/kg
Summary of the method: as §1

[23] = Cmax in Wistar rat plasma at 10 mg/kg, ip; type: ADME, organism-based; parameters: dose 10 mg/kg, route intraperitoneal
Summary of the method: as §2

[24] = AUC in Wistar rat brain at 10 mg/kg, ip; type: ADME, organism-based; parameters: dose 10 mg/kg, route intraperitoneal
Summary of the method: as §2

[25] = Mean residence time in Wistar rat plasma at 10 mg/kg, ip; type: ADME, organism-based; parameters: dose 10 mg/kg, route intraperitoneal
Summary of the method: as §2

Chain of Cannabinoid receptor 1 (P21554 whole entry): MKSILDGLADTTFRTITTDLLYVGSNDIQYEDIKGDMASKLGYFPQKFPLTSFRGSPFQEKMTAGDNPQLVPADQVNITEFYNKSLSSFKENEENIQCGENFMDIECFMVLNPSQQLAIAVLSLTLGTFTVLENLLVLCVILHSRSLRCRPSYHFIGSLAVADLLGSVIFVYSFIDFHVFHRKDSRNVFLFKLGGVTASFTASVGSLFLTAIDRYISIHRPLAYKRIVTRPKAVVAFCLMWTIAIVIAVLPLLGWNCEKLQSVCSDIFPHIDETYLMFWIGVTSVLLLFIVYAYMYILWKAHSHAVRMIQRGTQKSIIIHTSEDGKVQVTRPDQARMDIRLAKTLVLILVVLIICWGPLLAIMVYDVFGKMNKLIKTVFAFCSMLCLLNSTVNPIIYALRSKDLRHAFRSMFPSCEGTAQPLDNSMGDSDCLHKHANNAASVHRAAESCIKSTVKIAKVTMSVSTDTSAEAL

CCCCCCNC(=O)c1nn(-c2ccc(F)cc2F)c(-n2c(C)ccc2C)c1C
Ki (Cannabinoid receptor 1): 0.311 µM | Ki (Cannabinoid receptor 2): 0.487 µM

Cc1c(C(=O)NC(C)(C)C)nn(-c2ccc(Cl)cc2Cl)c1-n1c(C)ccc1C
Ki (Cannabinoid receptor 1): 0.151 µM | Ki (Cannabinoid receptor 2): 0.0202 µM

CCCCCCC(C)NC(=O)c1nn(-c2ccc(Cl)cc2Cl)c(-n2cccc2)c1C (stereo unspecified)
Ki (Cannabinoid receptor 1): 0.157 µM | Ki (Cannabinoid receptor 2): 0.237 µM

CCCNC(=O)c1nn(-c2ccc(Cl)cc2Cl)c(-n2c(C)ccc2C)c1C
Ki (Cannabinoid receptor 1): 0.29 µM | Ki (Cannabinoid receptor 2): 1.95 µM

CCCCCCCNC(=O)c1nn(-c2ccc(Cl)cc2Cl)c(-n2cccc2)c1C
Ki (Cannabinoid receptor 1): 0.211 µM | Ki (Cannabinoid receptor 2): 0.255 µM

Cc1c(C(=O)NCCC(C)(C)C)nn(-c2ccc(Cl)cc2Cl)c1-n1cccc1
Ki (Cannabinoid receptor 1): 0.0456 µM | Ki (Cannabinoid receptor 2): 0.0524 µM

CCCCNC(=O)c1nn(-c2ccc(Cl)cc2Cl)c(-n2cccc2)c1C
Ki (Cannabinoid receptor 1): 0.273 µM | Ki (Cannabinoid receptor 2): 0.796 µM

CCCCCNC(=O)c1nn(-c2ccc(Cl)cc2Cl)c(-n2cccc2)c1C
Ki (Cannabinoid receptor 1): 0.081 µM | Ki (Cannabinoid receptor 2): 0.206 µM

Cc1c(C(=O)NCCC(C)(C)C)nn(-c2ccc(F)cc2F)c1-n1c(C)ccc1C
Ki (Cannabinoid receptor 1): 0.0907 µM | Ki (Cannabinoid receptor 2): 0.163 µM

CCCCCNC(=O)c1nn(-c2ccc(Cl)cc2Cl)c(-n2c(C)ccc2C)c1C
Ki (Cannabinoid receptor 1): 0.182 µM | Ki (Cannabinoid receptor 2): 0.495 µM

CCCCCCC(C)NC(=O)c1nn(-c2ccc(Cl)cc2Cl)c(-n2c(C)ccc2C)c1C (stereo unspecified)
Ki (Cannabinoid receptor 1): 0.105 µM | Ki (Cannabinoid receptor 2): 0.136 µM

CCCCNC(=O)c1nn(-c2ccc(Cl)cc2Cl)c(-n2c(C)ccc2C)c1C
Ki (Cannabinoid receptor 1): 0.123 µM | Ki (Cannabinoid receptor 2): 0.46 µM

CCCNC(=O)c1nn(-c2ccc(Cl)cc2Cl)c(-n2cccc2)c1C
Ki (Cannabinoid receptor 1): 0.55 µM | Ki (Cannabinoid receptor 2): 1.5 µM

Cc1c(C(=O)NCCC(C)(C)C)nn(-c2ccc(Cl)cc2Cl)c1-n1c(C)ccc1C
Activity (Rattus norvegicus [1]): 10% | Ki (Cannabinoid receptor 1): 0.0375 µM | Activity (Rattus norvegicus [2]): inactive | Activity (Rattus norvegicus [3]): inactive | Activity (Rattus norvegicus [4]): inactive | Activity (Rattus norvegicus [5]): 30% | Activity (Rattus norvegicus [6]): Active | Activity (Rattus norvegicus [7]): Active | Activity (Rattus norvegicus [8]): inactive | Ki (Cannabinoid receptor 2): 0.134 µM | Activity (Rattus norvegicus [9]): inactive | Activity (Rattus norvegicus [10]): inactive

CCCCCCCNC(=O)c1nn(-c2ccc(Cl)cc2Cl)c(-n2c(C)ccc2C)c1C
Ki (Cannabinoid receptor 1): 0.0972 µM | Ki (Cannabinoid receptor 2): 0.205 µM

Cc1c(C(=O)NC(C)C)nn(-c2ccc(Cl)cc2Cl)c1-n1c(C)ccc1C
Ki (Cannabinoid receptor 1): 0.234 µM | Ki (Cannabinoid receptor 2): 1.8 µM

Cc1c(C(=O)NCCCCCO)nn(-c2ccc(Cl)cc2Cl)c1-n1cccc1
Ki (Cannabinoid receptor 1): 0.534 µM | Ki (Cannabinoid receptor 2): 2.34 µM

CCC(C)(C)NC(=O)c1nn(-c2ccc(Cl)cc2Cl)c(-n2cccc2)c1C
Ki (Cannabinoid receptor 1): 0.0476 µM | Ki (Cannabinoid receptor 2): 0.0057 µM

CCCCCCCNC(=O)c1nn(-c2ccc(F)cc2F)c(-n2c(C)ccc2C)c1C
Ki (Cannabinoid receptor 1): 0.368 µM | Ki (Cannabinoid receptor 2): 0.365 µM

Cc1c(C(=O)NC(C)(C)C)nn(-c2ccc(Cl)cc2Cl)c1-n1cccc1
Ki (Cannabinoid receptor 1): 0.0895 µM | Ki (Cannabinoid receptor 2): 0.0146 µM

CCC(C)(C)NC(=O)c1nn(-c2ccc(Cl)cc2Cl)c(-n2c(C)ccc2C)c1C
Ki (Cannabinoid receptor 1): 0.193 µM | Ki (Cannabinoid receptor 2): 0.121 µM

CCCCCCNC(=O)c1nn(-c2ccc(Cl)cc2Cl)c(-n2cccc2)c1C
Tmax [11]: 0.5 h | Cmax [12]: 0.11 µg/mL | half-life [13]: 14.4 h | MRT [14]: 14.3 h | Ki (Cannabinoid receptor 1): 0.124 µM | Activity (Rattus norvegicus [2]): inactive | Tmax [15]: 0.5 h | Activity (Rattus norvegicus [3]): inactive | Activity (Rattus norvegicus [16]): inactive | half-life [17]: 13.9 h | Activity (Brain): 97% | Activity (Rattus norvegicus [4]): inactive | AUC(0-t) [18]: 0.34 µg·h/mL | Activity (Rattus norvegicus [19]): inactive | Activity (Rattus norvegicus [5]): 25% | Activity (Rattus norvegicus [7]): inactive | Activity (Rattus norvegicus [20]): inactive | Activity (Rattus norvegicus [8]): inactive | Ki (Cannabinoid receptor 2): 0.383 µM | Activity (Rattus norvegicus [21]): 10% | Activity (Rattus norvegicus [22]): inactive | Cmax [23]: 0.17 µg/mL | AUC [24]: 0.33 µg·h/mL | MRT [25]: 14.8 h | Activity (Rattus norvegicus [9]): inactive

Cc1c(C(=O)NC(C)C)nn(-c2ccc(Cl)cc2Cl)c1-n1cccc1
Ki (Cannabinoid receptor 1): 0.519 µM | Ki (Cannabinoid receptor 2): 1.13 µM

Cc1c(C(=O)NCCCCCO)nn(-c2ccc(Cl)cc2Cl)c1-n1c(C)ccc1C
Ki (Cannabinoid receptor 1): 0.372 µM | Ki (Cannabinoid receptor 2): 3.2 µM
